Compound activity deposited in PubChem BioAssay by several laboratories.
Most compounds without a hit are left out; they make up all but 4% or so of the library.
Mdm2 MdmX PPI = human Mdm2/MdmX binding inhibition. SaOS-2 split-luciferase Mdm2/MdmX complementation, luminescence. O15151+Q00987. inhibition, % at 8 µM. 330,000 compounds, 3% hits;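 active = inhibition of at least 50% at 8 µM in the primary screen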
ABHD5-PLIN5 inh = inhibitors of human ABHD5-perilipin-5 interaction. Split G. princeps luciferase complementation, luminescence, 4 h. inhibition, % at 4 µM. 360,000 compounds, 0.78% hits;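 active = inhibition above the mean inhibition across every tested compound plus 3 SD, cut at about 22% in these data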;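 note: 0% = DMSO only wells and the 100% control is not disclosed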
CHOP UPR activ = activators of apoptotic arm of unfolded protein response (CHOP); CHO-CHOP luciferase reporter, UPR activation, luminescence; percent of tunicamycin response over DMSO baseline; activation, % at 10 µM; 330,000 compounds, 0.34% hits;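 active = at 10 µM dose, activation of 40% or more, normalized to positive control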;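 note: 100% = tunicamycin at 10 µg/mL and 0% = DMSO alone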
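Assay system: CHO cells with stable CHOP pathway luciferase reporter; Buffer or medium: F12 plus 10% serum; Times: 16-18 h cell attachment, then 6 h compound exposure, 37 °C; Signal: luciferase luminescence; Read-out basis: percent activation relative to tunicamycin control; Control set: tunicamycin high control, DMSO low control.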
Granule exo inh = blocks lytic granule exocytosis; AID 651702; inhibition, % at 10 µM; 360,000 compounds, 0.66% hits; TALL-104 LAMP-1 surface exposure, flow cytometry; cells stimulated with thapsigargin and PMA;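 active = inhibition above about 55%, limit read from the data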
UPR XBP1 act = activators of adaptive arm of unfolded protein response (XBP1) | CHO-XBP1 luciferase reporter, IRE1-XBP1 UPR activation, luminescence; percent of tunicamycin response, DMSO as zero | activation, % at 20 µM | 330,000 compounds, 0.33% hits;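 active = versus positive control, 20 µM dose yields 30% or more activation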;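 note: 100% = tunicamycin at 10 µg/mL and 0% = DMSO only wells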
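Material: IRE1-XBP1 luciferase reporter CHO line / Quantity: one thousand reporter cells per well / Buffer or medium: F12 with 10% serum / Compound: 20 µM single concentration, DMSO 1% / Times: 6 h treatment, 37 °C / Detection: Steady-Glo luciferase glow luminescence, 10 min after reagent addition / Benchmarks: tunicamycin high, DMSO low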
Mdm2 MdmX conf = confirmation of human Mdm2/MdmX interaction inhibitors; Mdm2-MdmX binding, luminescent assay; inhibition, % at 8 µM; AID 489028; 10,000 compounds, 55% hits; shares compounds with Mdm2 MdmX PPI; in the data active = inhibition above about 40%
FLuc counter = counter-screen for Mdm2/MdmX inhibitors: full-length luciferase. AID 504607. inhibition, % at 8 µM. 6,200 compounds, 77% hits. SaOS-2 full-length luciferase counterscreen, luminescence. shares compounds with Mdm2 MdmX PPI;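 active = mean inhibition at 8 µM reaching about 37%, which flags the compound as non-specific, limit read from the data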;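 note: p53-null SaOS-2 cells with luciferase driven by a doxycycline-inducible promoter; compound on cells about two nights before reading with doxycycline added after day one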
* = called active by the depositor; · = no result shown.

SMILES	Mdm2 MdmX PPI	ABHD5-PLIN5 inh	CHOP UPR activ	Granule exo inh	UPR XBP1 act	Mdm2 MdmX conf	FLuc counter
CCc1nc2c(cnn2-c2ccc(Cl)cc2)c(=O)n1-c1ccc2c(c1)OCCO2	56*	0	2	1	9	22	·
Cc1c(/C=N/NC(=O)c2cccs2)c2ccccc2n1Cc1ccccc1Cl	72*	-1	4	-3	2	65*	90*
CC(C)Cn1c(N)c(C(=O)COC(=O)c2cc(-c3ccccc3)nc3ccccc23)c(=O)n(C)c1=O	28	4	3	-3	3	·	·
COc1ccccc1Nc1c2c(nc3ccccc13)CCC2	56*	2	0	32	1	53*	58*
Fc1ccc(C2C3=C(Nc4ncnn42)c2ccccc2OC3c2ccncc2)cc1 (stereo not given)	17	4	2	3	1	·	·
CN1c2ccccc2C2(C)CCCC3=Cc4cccc([N+](=O)[O-])c4OC312 (stereo not given)	32	-4	-1	3	-1	·	·
COc1ccc(-c2cccc(-c3cc(=O)oc4cc5c(cc34)OCO5)c2)cc1	54*	12	2	4	6	24	·
CSCCC(c1nc2ccccc2[nH]1)n1c(=O)c(-c2cccnc2)nc2ccccc21 (stereo not given)	·	6	·	-2	·	·	·
CCCCn1c(SCc2c(C)noc2C)nc2cc(S(N)(=O)=O)ccc21	75*	1	-1	-3	-4	60*	62*
O=C(Nc1ccc(F)cc1)Nc1nnc(-c2ccncc2)s1	69*	5	5	4	-1	32	·
COc1ccc(C(O)(CC(C)C)C(CN2CCOCC2)c2ccccc2)cc1 (stereo not given)	77*	1	0	-8	2	77*	31
O=C(N/N=C/c1c[nH]c2ccccc12)c1cc(-c2cccc3ccccc23)n[nH]1	58*	-7	-1	0	0	2	·
COc1ccc(OC)c2sc(NC(=O)CCS(=O)(=O)c3ccccc3)nc12	98*	7	0	-4	-1	77*	24
Cc1nn(CC(=O)NCc2cccc3ccccc23)c(=O)c2ccccc12	85*	-1	2	1	1	48*	64*
NC(N)=N/N=C/c1ccc(OCc2ccc(Cl)cc2)cc1	98*	2	6	73*	5	32	·
COc1ccc(/C=C/c2cc[n+](C(=O)Cc3ccccc3)cc2)cc1	63*	14	0	47	-1	52*	45*
O=C(O)/C=C/c1ccccc1Oc1ccc(Cl)cc1Cl	6	4	0	4	-1	·	·
CN(NC(=O)c1cccc(Cl)c1)c1nc(-c2ccccc2)nnc1C(F)(F)F	59*	-1	0	-2	-2	57*	53*
C/C=C/c1ccc(OCCCCOc2ccccc2F)c(OC)c1	-29	-4	2	2	1	·	·
COC(=O)Nc1ccc(S(=O)(=O)N2CCCc3ccccc32)cc1	55*	-1	-1	2	3	49*	56*
OCCNc1ncnc2c1ncn2[C@H]1CN(Cc2cccs2)C[C@@H](CO)O1	·	-3	·	-3	·	·	·
Cc1ccc(Nc2nc(N)c([N+](=O)[O-])c(NCc3ccccc3)n2)cc1	30	-11	2	2	17	·	·
COc1ccc(C(NC(=O)C(C)C)c2ccc3cccnc3c2O)cc1 (stereo not given)	77*	2	0	-3	6	83*	29
Cc1ccccc1/C(N)=N/OC(=O)N1c2ccccc2Sc2ccccc21	28	-8	-3	1	-1	·	·
C=CCOc1cccc(/C=N/NC(=O)CN(c2cc(Cl)ccc2OC)S(=O)(=O)c2ccc(C)c([N+](=O)[O-])c2)c1	36	-2	3	-3	-2	·	·
SMILES	Mdm2 MdmX PPI	ABHD5-PLIN5 inh	CHOP UPR activ	Granule exo inh	UPR XBP1 act	Mdm2 MdmX conf	FLuc counter
CC1CC(C)CN(CCCNC(=O)CCNC(=O)Cn2cnc3ccccc3c2=O)C1 (stereo not given)	4	13	0	-5	1	·	·
CCN(CC(=O)Nc1ccc(NC(C)=O)cc1)C(=O)/C=C/c1cccs1	9	-1	0	1	3	·	·
CCOc1cc(C(=O)O/N=C(\N)c2ccc([N+](=O)[O-])cc2)cc(OCC)c1OCC	67*	0	5	-2	2	46*	92*
COc1cccc(NC(=O)C2CCN(c3ncccn3)CC2)c1	4	0	0	-2	0	·	·
CCOC(=O)N1CCN(C(=O)c2ccc3c(=O)n(-c4ccc(OC)cc4)c(=S)[nH]c3c2)CC1	69*	8	2	3	2	12	·
O=C(Cn1ncc(N2CCOCC2)c(Cl)c1=O)c1ccc(Cl)cc1	-4	4	13	-1	1	·	·
COC(=O)N1C(=O)[C@@](c2ccccc2)(C(C)C)N1C(=O)OC	55*	5	0	1	-4	31	·
Cc1cc2oc(C(=O)Nc3ccc(S(N)(=O)=O)cc3)c(C)c2cc1Cl	55*	-2	1	0	8	48*	58*
CCOC(=O)c1c(NC(=O)Cn2nc([N+](=O)[O-])c(Br)c2C)sc2c1CCC(C)C2 (stereo not given)	58*	-5	9	0	5	9	·
CCCCN(C(=O)c1ccc(N2CCCC2=O)cc1)c1c(N)n(CC(C)C)c(=O)[nH]c1=O	24	-7	0	4	6	·	·
C=CCn1c(C)cc(C(=O)CN2NS(=O)(=O)c3ccccc3C2=O)c1C	64*	-3	2	-1	-3	38	·
Cc1cc(OC(F)F)ccc1NC(=O)Nc1ccc([N+](=O)[O-])cc1	96*	-3	1	2	4	86*	47*
CCc1ccc(-c2cc(C)no2)cc1S(=O)(=O)N1CCN(c2ccccc2OC)CC1	25	-2	1	21	-8	·	·
COc1ccc(C)cc1NC(=O)C(Sc1nnc(Nc2cc(C)ccc2OC)s1)c1ccccc1 (stereo not given)	43	1	-1	-2	-4	·	·
COc1cccc2nc3c(C(=O)NCCN(C)C)cccc3cc12	·	-13	·	16	·	·	·
COc1cc(OC)c(OC)cc1/C=C/C(=O)c1ccc(NS(=O)(=O)c2ccc(C)cc2)cc1	59*	13	1	13	-2	28	·
CCCCNC(=O)c1cc2c(=O)n3cccc(C)c3nc2n(Cc2ccncc2)c1=N	6	3	0	1	-1	·	·
CCCCn1c(/N=C/c2ccc(N(C)C)cc2)nc2ccccc21	26	6	0	-2	-2	·	·
CC1CCN(c2nc(-c3ccccc3)cc(C(F)(F)F)n2)CC1	6	1	1	0	0	·	·
